What was measured:
[1] = target: T1, CYP1A2 (Homo sapiens, UniProt P05177); assay: Inhibition of CYP1A2 in human liver microsomes assessed as remaining activity at 10 uM using phenacetin as substrate preincubated for 5 mins followed by addition of NADPH regenerating system and measured after 15 mins by LC-MS/MS analysis relative to control; format: ADME; details: probe phenacetin, read-out: Activity
T1 sequence (P05177 whole entry): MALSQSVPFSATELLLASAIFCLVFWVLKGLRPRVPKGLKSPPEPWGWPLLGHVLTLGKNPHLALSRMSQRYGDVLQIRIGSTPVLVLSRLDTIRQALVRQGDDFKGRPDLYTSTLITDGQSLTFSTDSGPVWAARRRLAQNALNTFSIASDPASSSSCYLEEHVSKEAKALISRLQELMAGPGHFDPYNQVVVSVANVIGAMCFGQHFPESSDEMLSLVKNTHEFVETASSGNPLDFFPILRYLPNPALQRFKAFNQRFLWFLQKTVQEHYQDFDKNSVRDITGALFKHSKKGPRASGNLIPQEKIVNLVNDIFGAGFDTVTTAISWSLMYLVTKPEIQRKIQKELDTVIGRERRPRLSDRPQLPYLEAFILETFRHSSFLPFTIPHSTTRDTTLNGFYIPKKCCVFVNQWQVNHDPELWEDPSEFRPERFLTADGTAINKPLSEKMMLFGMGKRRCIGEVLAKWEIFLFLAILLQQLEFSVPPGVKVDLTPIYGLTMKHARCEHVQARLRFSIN
Procedure, shortened: (§1)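 Human liver microsomes (0.25 mg/mL) in 0.1 M phosphate buffer with test article at 0 or 10 μM and substrate cocktail, preincubated 5 min at 37 °C. Cocktail A: phenacetin 50 μM, coumarin 2.5 μM, S-mephenytoin 100 μM, dextromethorphan 5 μM, midazolam 2.5 μM. Cocktail B: bupropion 50 μM, amodiaquine 2.5 μM, tolbutamide 100 μM, chlorzoxazone 50 μM. NADPH system added, then 15 min at 37 °C; acetonitrile quench, LC-MS/MS.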

[2] = Efflux ratio of apparent permeability from basolateral to apical side over apical to basolateral side in human Caco2 cells at 25 uM; format: ADME, cell-based; details: Caco-2
[3] = Apparent permeability across apical to basolateral side in human Caco2 cells at 25 uM measured every 15 mins for 60 mins by LC-MS/MS method; format: ADME, cell-based; details: Caco-2
Procedure, shortened: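 Caco-2 cells were seeded at 1×10^6 per 12-well transwell and grown 3 weeks. Test article was 25 μM in HBSS transport buffer (10 mM glucose, 4 mM bicarbonate, 1 mM HEPES, pH 7.4), added to the apical or basolateral side. Incubated 60 min at 37 °C with sampling every 15 min; LC-MS/MS read-out.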

[4] = target: CYP2D6 (Homo sapiens, UniProt P10635); assay: Inhibition of CYP2D6 in human liver microsomes assessed as remaining activity at 10 uM using dextromethorphan as substrate preincubated for 5 mins followed by addition of NADPH regenerating system and measured after 15 mins by LC-MS/MS analysis relative to control; format: ADME; details: probe dextromethorphan, read-out: Activity; procedure, shortened: as §1
CYP2D6, sequence (P10635 whole entry): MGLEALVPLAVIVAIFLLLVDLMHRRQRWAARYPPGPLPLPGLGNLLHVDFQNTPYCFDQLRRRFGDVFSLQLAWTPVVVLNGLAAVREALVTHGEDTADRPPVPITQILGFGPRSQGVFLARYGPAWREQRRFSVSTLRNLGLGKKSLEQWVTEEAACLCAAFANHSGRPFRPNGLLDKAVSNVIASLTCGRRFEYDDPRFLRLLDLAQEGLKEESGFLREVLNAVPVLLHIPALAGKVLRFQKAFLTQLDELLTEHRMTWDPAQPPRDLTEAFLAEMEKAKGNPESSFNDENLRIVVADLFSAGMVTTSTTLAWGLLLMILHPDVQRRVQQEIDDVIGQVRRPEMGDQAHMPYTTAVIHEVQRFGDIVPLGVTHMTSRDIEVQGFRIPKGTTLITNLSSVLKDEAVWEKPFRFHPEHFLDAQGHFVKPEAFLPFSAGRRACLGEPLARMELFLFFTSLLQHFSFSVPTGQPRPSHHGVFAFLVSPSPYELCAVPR

[5] = Metabolic stability in dog liver microsomes assessed as parent compound remaining at 1 uM preincubated for 5 mins followed by addition of NADPH regenerating system and measured after 30 mins by LC-MS/MS method; format: ADME, Canis lupus familiaris, microsome; details: read-out: Stability
Procedure, shortened: (§2)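 Liver microsomes (0.5 mg/mL; human, dog or mouse) in 0.1 M phosphate buffer with test article at 1 μM, preincubated 5 min at 37 °C. NADPH regenerating system added, then 30 min at 37 °C. Acetonitrile with chlorpropamide internal standard added, sample centrifuged, supernatant analysed by LC-MS/MS.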

[6] = target: CYP3A4 (Homo sapiens, UniProt P08684); assay: Inhibition of CYP3A4 in human liver microsomes assessed as remaining activity at 10 uM using midazolam as substrate preincubated for 5 mins followed by addition of NADPH regenerating system and measured after 15 mins by LC-MS/MS analysis relative to control; format: ADME; details: probe midazolam, read-out: Activity; procedure, shortened: as §1
CYP3A4, sequence (P08684 whole entry): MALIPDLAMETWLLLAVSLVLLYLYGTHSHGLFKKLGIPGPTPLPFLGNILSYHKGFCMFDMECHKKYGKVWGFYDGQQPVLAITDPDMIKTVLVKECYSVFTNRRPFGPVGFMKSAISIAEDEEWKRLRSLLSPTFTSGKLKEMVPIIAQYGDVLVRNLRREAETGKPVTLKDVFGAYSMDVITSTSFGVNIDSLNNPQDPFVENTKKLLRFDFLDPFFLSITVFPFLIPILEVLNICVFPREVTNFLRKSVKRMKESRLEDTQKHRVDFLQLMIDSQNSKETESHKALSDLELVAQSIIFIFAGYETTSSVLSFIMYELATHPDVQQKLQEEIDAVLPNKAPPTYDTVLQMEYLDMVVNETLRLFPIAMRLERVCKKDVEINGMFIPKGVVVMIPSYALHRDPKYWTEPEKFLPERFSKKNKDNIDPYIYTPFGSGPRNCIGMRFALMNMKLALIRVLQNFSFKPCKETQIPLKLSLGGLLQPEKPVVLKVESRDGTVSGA

[7] = Protein binding in human plasma at 10 uM after 4 hrs by rapid equilibrium dialysis method; format: ADME, cell-free; details: read-out: PPB (converted)
Procedure, shortened: (§3)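 Rapid equilibrium dialysis of human or rat plasma dosed at 10 μM against PBS pH 7.4, 4 h at 37 °C. Plasma and buffer aliquots were matrix-matched with blank buffer or plasma, precipitated with acetonitrile containing chlorpropamide internal standard, and analysed by LC-MS/MS. Dexamethasone and warfarin served as positive controls.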

[8] = Metabolic stability in rat plasma assessed as parent compound remaining at 10 uM after 120 mins by LC-MS/MS method; format: ADME, cell-free; details: read-out: Stability
Procedure, shortened: (§4)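 Rat plasma spiked with test article at 10 μM and incubated at 37 °C, sampled at 0, 30 and 120 min. Acetonitrile containing chlorpropamide internal standard added, then vortexed and centrifuged at 4 °C; supernatant quantified by LC-MS/MS as % remaining. Procaine and diltiazem served as positive controls.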

[9] = Metabolic stability in mouse liver microsomes assessed as parent compound remaining at 1 uM preincubated for 5 mins followed by addition of NADPH regenerating system and measured after 30 mins by LC-MS/MS method; format: ADME, microsome; details: read-out: Stability; procedure, shortened: as §2
[10] = Protein binding in rat plasma at 10 uM after 4 hrs by rapid equilibrium dialysis method; format: ADME, cell-free; details: read-out: PPB (converted); procedure, shortened: as §3
[11] = target: T2, CYP2C8 (Homo sapiens, UniProt P10632); assay: Inhibition of CYP2C8 in human liver microsomes assessed as remaining activity at 10 uM preincubated for 5 mins followed by addition of NADPH regenerating system and measured after 15 mins by LC-MS/MS analysis relative to control; format: ADME; details: read-out: Activity
T2 sequence (P10632 whole entry): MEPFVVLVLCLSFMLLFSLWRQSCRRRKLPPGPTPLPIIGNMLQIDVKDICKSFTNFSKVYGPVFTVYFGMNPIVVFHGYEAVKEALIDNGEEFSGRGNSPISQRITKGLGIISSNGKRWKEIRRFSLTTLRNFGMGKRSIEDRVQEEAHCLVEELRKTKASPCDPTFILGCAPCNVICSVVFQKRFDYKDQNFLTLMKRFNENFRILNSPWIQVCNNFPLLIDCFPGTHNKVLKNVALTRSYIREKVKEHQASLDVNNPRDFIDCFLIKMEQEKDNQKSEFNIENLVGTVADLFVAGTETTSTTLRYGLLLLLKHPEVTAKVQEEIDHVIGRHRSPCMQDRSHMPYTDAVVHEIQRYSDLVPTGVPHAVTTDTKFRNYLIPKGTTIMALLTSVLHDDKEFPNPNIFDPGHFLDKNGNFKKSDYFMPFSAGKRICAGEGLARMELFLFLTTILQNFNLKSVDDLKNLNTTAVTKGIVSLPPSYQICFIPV

[12] = target: CYP2C9 (Homo sapiens, UniProt P11712); assay: Inhibition of CYP2C9 in human liver microsomes assessed as remaining activity at 10 uM using tolbutamide as substrate preincubated for 5 mins followed by addition of NADPH regenerating system and measured after 15 mins by LC-MS/MS analysis relative to control; format: ADME; details: probe tolbutamide, read-out: Activity; procedure, shortened: as §1
CYP2C9, sequence (P11712 whole entry): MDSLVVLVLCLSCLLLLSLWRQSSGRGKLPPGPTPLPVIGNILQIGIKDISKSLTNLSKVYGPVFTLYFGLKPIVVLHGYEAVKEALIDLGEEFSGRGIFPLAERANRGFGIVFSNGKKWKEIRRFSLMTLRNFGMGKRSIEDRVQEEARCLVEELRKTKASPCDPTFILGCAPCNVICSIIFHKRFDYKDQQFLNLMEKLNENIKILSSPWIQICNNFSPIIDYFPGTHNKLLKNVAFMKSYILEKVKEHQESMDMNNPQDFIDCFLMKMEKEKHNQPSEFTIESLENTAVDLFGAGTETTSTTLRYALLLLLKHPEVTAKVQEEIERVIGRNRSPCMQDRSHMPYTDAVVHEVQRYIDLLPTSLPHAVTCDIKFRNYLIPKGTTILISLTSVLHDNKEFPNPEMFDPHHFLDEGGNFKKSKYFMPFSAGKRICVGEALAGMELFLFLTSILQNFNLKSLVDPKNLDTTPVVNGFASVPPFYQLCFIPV

[13] = Metabolic stability in rat plasma assessed as parent compound remaining at 10 uM after 30 mins by LC-MS/MS method; format: ADME, cell-free; details: read-out: Stability; procedure, shortened: as §4
[14] = Metabolic stability in human plasma assessed as parent compound remaining at 10 uM after 30 mins by LC-MS/MS method; format: ADME, cell-free; details: read-out: Stability
Procedure, shortened: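 Human plasma spiked with test article at 10 μM and incubated at 37 °C for 0, 30 and 120 min. Acetonitrile with chlorpropamide internal standard added, sample centrifuged at 4 °C, supernatant analysed by LC-MS/MS; result given as percent remaining.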

| SMILES | activity at 0.25 h, 10 µM [1] | efflux ratio at 25 µM [2] | Papp A→B at 1 h, 25 µM [3] | activity at 0.25 h, 10 µM [4] | remaining at 0.5 h, 1 µM [5] | activity at 0.25 h, 10 µM [6] | fraction unbound at 4 h, 10 µM [7] | remaining at 2 h, 10 µM [8] | remaining at 0.5 h, 1 µM [9] | fraction unbound at 4 h, 10 µM [10] | activity at 0.25 h, 10 µM [11] | activity at 0.25 h, 10 µM [12] | remaining at 0.5 h, 10 µM [13] | remaining at 0.5 h, 10 µM [14] |
| --- | --- | --- | --- | --- | --- | --- | --- | --- | --- | --- | --- | --- | --- | --- |
| CN(c1ncnc2[nH]ccc12)[C@H]1CN(S(=O)(=O)c2cccc(C#N)c2)CC12CC2 | 65.7% | 1.17 | 13.4 ×10⁻⁶ cm/s | 90.3% | 5.5% | 33.2% | 0.126 | > 100% | 3.2% | 0.142 | 66.2% | 50.4% | > 100% | 96.6% |
| CCS(=O)(=O)N1C[C@H](N(C)c2ncnc3[nH]ccc23)C2(CC2)C1 | 99.9% | 1.01 | 25.4 ×10⁻⁶ cm/s | > 100% | 56.1% | 95.4% | 0.556 | > 100% | 33.9% | 0.505 | > 100% | 90.7% | > 100% | > 100% |
| CN(c1ncnc2[nH]ccc12)[C@H]1CN(C(=O)CC#N)CC12CC2 | 92.5% | 2.78 | 6.6 ×10⁻⁶ cm/s | 91.6% | 99.9% | 89.7% | 0.702 | 89.6% | 84.9% | 0.813 | 81% | 84.4% | 98.4% | 95% |
